Laboratory results from publication PMC3711763 (The Journal of neuroscience : the official journal of the …, 2013).
Where two headings read alike, the source gives them in different places.

Assays:
[1] = test system: impulsive action in the 5-CSRT task; settings: cited from earlier work
male Sprague Dawley rats [2] = assay: spontaneous locomotor activity; type: in vivo, rat; settings: i.p.
male Sprague Dawley rats [3] = assay: 1-choice serial reaction time; type: in vivo, rat; settings: i.p.; for % Accuracy / % Omissions / Latency to start / Response latency / Time to finish: mean ± SEM; for number of reinforcers earned (combination study) / premature responses (combination study): alone or combined
In short: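 Male Sprague Dawley rats (225–325 g) were housed two per cage and food-restricted to 90% of free-feeding weight. They were trained until stable: >80% accuracy and <20% omissions for five consecutive sessions at the final stage (0.5 s stimulus, 5 s limited hold, 5 s ITI), with <15% variability. Test compound or saline vehicle was given i.p. 15 min pre-session. Data were analysed by one-way repeated-measures ANOVA with Dunnett's test versus saline.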

5-HT2AR = 5-HT2AR (Homo sapiens, UniProt P28223); assay: intracellular calcium release in 5-HT2AR–CHO cells; type: cell-based; settings: for Cai2+ release, peptide alone, in 5-HT2AR–CHO cells: 15 min, peptide alone (data not shown); for effect on 5-HT-mediated Cai2+ release in 5-HT2AR–CHO cells: 15 min preincubation, 10 nM 5-HT
Chain of 5-HT2AR (P28223 whole entry): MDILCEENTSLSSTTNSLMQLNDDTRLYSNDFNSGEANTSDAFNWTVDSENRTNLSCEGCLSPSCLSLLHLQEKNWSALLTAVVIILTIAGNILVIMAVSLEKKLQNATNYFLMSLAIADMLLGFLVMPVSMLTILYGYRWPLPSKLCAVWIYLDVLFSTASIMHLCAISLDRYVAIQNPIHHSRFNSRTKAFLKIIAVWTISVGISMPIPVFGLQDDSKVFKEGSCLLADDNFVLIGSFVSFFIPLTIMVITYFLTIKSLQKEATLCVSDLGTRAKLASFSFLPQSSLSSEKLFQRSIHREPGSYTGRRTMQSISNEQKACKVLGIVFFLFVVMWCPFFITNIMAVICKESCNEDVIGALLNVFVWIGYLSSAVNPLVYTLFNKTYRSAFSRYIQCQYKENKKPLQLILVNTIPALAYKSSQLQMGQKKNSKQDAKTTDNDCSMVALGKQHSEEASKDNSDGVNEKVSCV

circular dichroism = type: physicochemical; settings: in water; 3L4F 300 μM, 3L4F-F1 100 and 300 μM; three independent trials
5-HT2CR = settings: for Cai2+ release, peptide alone (unstimulated): no agonist, fluorescence; for effect on 5-HT-evoked Cai2+ release: ANOVA main effect
[4] = test system: 5-HT2CR and PTEN protein expression, 5-HT2CR–CHO cells; assay: Western blot of protein expression in 5-HT2CR–CHO cells; type: cell-based, human 5-HT2CR; CHO cells; settings: 1 pM, 15 min preincubation
In short: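 Cells were rinsed in ice-cold Krebs' solution, pelleted, and homogenized in HEPES/EDTA/EGTA/DTT buffer containing protease and phosphatase inhibitors. The membrane pellet from differential centrifugation was resuspended in buffer with 400 mM NaCl and 0.5% NP-40. Protein was quantified by BCA, reduced and heated at 70°C for 20 min, run on 4–12% Bis-Tris SDS-PAGE and transferred to PVDF. Blots were probed with primary antibody overnight and secondary for 45 min, then read by infrared imaging.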

[5] = test system: 5-HT2CR–PTEN complex in VTA; assay: co-IP of 5-HT2CR–PTEN complex in rat VTA after systemic administration; type: in vivo; settings: 10 μmol/kg, i.p., killed 5 min later, relative to vehicle (saline)
[6] = TAT–3L4F 0.1 μmol/kg, WAY163909 1 mg/kg, alone or combined
[7] = TAT–3L4F 0.1 μmol/kg, WAY163909 1 mg/kg, alone or combined, p < 0.05
[8] = 0.5 and 1 mg/kg, versus saline, p < 0.05
[9] = TAT–3L4F 0.3 μmol/kg, WAY163909 0.1 mg/kg, versus saline
[10] = WAY163909 0.1 mg/kg, combination study
[11] = 15 min preincubation, Calcium 4 dye
[12] = 15 min preincubation, 1 nM 5-HT
[13] = 1 μmol/kg, versus saline, p < 0.05
[14] = TAT–3L4F 0.3 μmol/kg, combination study

For `Cc1cc2c(cc1Cl)N(C(=O)Nc1ccc(Oc3cccnc3C)nc1)CC2.Cl.Cl` [SB242084, 6-chloro-5-methyl-1-((2-(2-methylpyrid-3-yloxy)pyrid-5-yl)carbamoyl)indoline dihydrochloride], the “impulsive action by premature responses in the 5-CSRT task” value ([1]; ref Winstanley et al., 2004b, Fletcher et al., 2007) is listed as “increase impulsive action”.

In the case of `c1cc2c3c(c1)[C@H]1CCC[C@H]1N3CCNC2` [WAY163909, (7bR, 10aR)-1,2,3,4,8,9,10,10a-octa-hydro-7bH-cyclopenta-(b)(1,4)diazepino (6,7,1hi)indole], the “total vertical activity, 70 min (combination study)” value (male Sprague Dawley rats [2]; [6]) is reported as “No main effect of treatment was observed for vertical activity”, the “vertical activity, 5-min bins (combination study)” value (male Sprague Dawley rats [2]; [6]) is reported as “No main effect of treatment” and the “central ambulation, 5-min bins (combination study)” value (male Sprague Dawley rats [2]; [7]) is reported as “significantly reduced central ambulation versus saline at 10 min”. The “peripheral ambulation, 5-min bins (combination study)” value (male Sprague Dawley rats [2]; [7]) was “significantly reduced peripheral ambulation versus saline at 5 and 10 min”, the “total central ambulation, 70 min (combination study)” value (male Sprague Dawley rats [2]; [7]) was “but not either ligand alone” and the “total horizontal ambulation, 70 min (combination study)” value (male Sprague Dawley rats [2]; TAT–3L4F 0.1 μmol/kg, WAY163909 1 mg/kg, alone or combined, versus saline) was “neither ligands tested alone at chosen doses altered total horizontal ambulation”. The “% Accuracy” value (male Sprague Dawley rats [3]; 0.05 mg/kg) was 100.52 ± 0.4%, the “% Omissions” value (male Sprague Dawley rats [3]; 0.05 mg/kg) was 6.23 ± 1.1% and the Latency to start (male Sprague Dawley rats [3]; 0.05 mg/kg) was 0.69 ± 0.2 s. The Response latency (male Sprague Dawley rats [3]; 0.05 mg/kg) was 2.75 ± 0.4 s, the Time to finish (male Sprague Dawley rats [3]; 0.05 mg/kg) was 933.62 ± 29.4 s and the “% Accuracy” value (male Sprague Dawley rats [3]; 0.1 mg/kg, dose-response study) was 100.72 ± 0.5%. For the same compound, the “% Omissions” value (male Sprague Dawley rats [3]; 0.1 mg/kg, dose-response study) was 5.40 ± 0.9%, the Latency to start (male Sprague Dawley rats [3]; 0.1 mg/kg, dose-response study) was 1.13 ± 0.2 s and the Response latency (male Sprague Dawley rats [3]; 0.1 mg/kg, dose-response study) was 2.57 ± 0.2 s. For the same compound, the Time to finish (male Sprague Dawley rats [3]; 0.1 mg/kg, dose-response study) was 923.55 ± 16.5 s, the “% Accuracy” value (male Sprague Dawley rats [3]; 0.2 mg/kg) was 100.15 ± 0.7% and the “% Omissions” value (male Sprague Dawley rats [3]; 0.2 mg/kg) was 6.26 ± 1.6%. It also gave a Latency to start (male Sprague Dawley rats [3]; 0.2 mg/kg) of 0.85 ± 0.2 s, a Response latency (male Sprague Dawley rats [3]; 0.2 mg/kg) of 2.84 ± 0.4 s and a Time to finish (male Sprague Dawley rats [3]; 0.2 mg/kg) of 941.12 ± 34.9 s. The “% Accuracy” value (male Sprague Dawley rats [3]; 0.5 mg/kg) was 100.61 ± 0.4%, the “% Omissions” value (male Sprague Dawley rats [3]; 0.5 mg/kg) was 5.85 ± 0.9% and the Latency to start (male Sprague Dawley rats [3]; 0.5 mg/kg) was 0.62 ± 0.1 s. The Response latency (male Sprague Dawley rats [3]; 0.5 mg/kg) was 2.54 ± 0.2 s, the Time to finish (male Sprague Dawley rats [3]; 0.5 mg/kg) was 926.23 ± 17.3 s and the “% Accuracy” value (male Sprague Dawley rats [3]; 1 mg/kg) was 101.48 ± 0.6%. For the same compound, the “% Omissions” value (male Sprague Dawley rats [3]; 1 mg/kg) was 8.94 ± 0.7%, the Latency to start (male Sprague Dawley rats [3]; 1 mg/kg) was 1.11 ± 0.2 s and the Response latency (male Sprague Dawley rats [3]; 1 mg/kg) was 3.06 ± 0.4 s. For the same compound, the Time to finish (male Sprague Dawley rats [3]; 1 mg/kg) was 981.14 ± 33.7 s, the “number of reinforcers earned” value (male Sprague Dawley rats [3]; [8]) was “increased the number of reinforcers earned versus saline” and the premature responses (male Sprague Dawley rats [3]; [8]) was “decreased premature responses versus saline”. The “number of reinforcers earned (combination study)” value (male Sprague Dawley rats [3]; [9]) was “Neither 0.3 μmol/kg TAT–3L4F nor 0.1 mg/kg WAY163909 alone altered the number of reinforcers earned versus saline”, the “premature responses (combination study)” value (male Sprague Dawley rats [3]; [9]) was “Neither 0.3 μmol/kg TAT–3L4F nor 0.1 mg/kg WAY163909 alone altered premature responses” and the “% Accuracy” value (male Sprague Dawley rats [3]; [10]) was 100.21 ± 0.8%. The “% Omissions” value (male Sprague Dawley rats [3]; [10]) was 5.45 ± 1.0%, the Latency to start (male Sprague Dawley rats [3]; [10]) was 1.11 ± 0.3 s and the Response latency (male Sprague Dawley rats [3]; [10]) was 2.83 ± 0.5 s. The Time to finish (male Sprague Dawley rats [3]; [10]) was 948.78 ± 37.7 s, the “additional measures of task performance” value (male Sprague Dawley rats [3]; accuracy, motivation, motility indices) was “did not alter additional measures of task performance, including accuracy, motivation, or motility indices” and the “impulsive action by premature responses in the 5-CSRT task” value ([1]; ref Navarra et al., 2008) was “potently suppress”.

For Ac-PNQDQNAR-NH2 [3L4F-F1], the “Cai2+ release, peptide alone, in 5-HT2AR–CHO cells” value (5-HT2AR) was “did not induce Cai2+ release”, the “effect on 5-HT-mediated Cai2+ release in 5-HT2AR–CHO cells” value (“effect on 5-HT-mediated Cai2+ release” for short) (5-HT2AR) was “did not induce Cai2+ release or alter Cai2+ release evoked by 10 nM 5-HT” and the “CD signal at 222 nm” value (circular dichroism) was “shallow inflection point at 222 nm”. The “α-helix content by CD” value (circular dichroism) was 10–30%, the “Cai2+ release, peptide alone (unstimulated)” value (from here on “Cai2+ release … (unstimulated)”) (5-HT2CR; [11]) was “did not induce Cai2+ release” and the “concentrations that significantly increased Cai2+ release versus 1 nM 5-HT” value (5-HT2CR; 15 min preincubation, 1 nM 5-HT, Calcium 4 dye, FlexStation3, p < 0.05) was 10 ^−13 to 10 ^−9 M.

In the case of Ac-PNQDQNARRRKKKERR-NH2 [3L4F], the “Cai2+ release, peptide alone, in 5-HT2AR–CHO cells” value (5-HT2AR) is reported as “nor did it alter Cai2+ release when tested alone”, the “effect on 5-HT-mediated Cai2+ release” value (5-HT2AR) is reported as “did not potentiate 5-HT-mediated (10 nM) Cai2+ release” and the “membrane protein expression levels of 5-HT2CR or PTEN” value [4] is reported as “unchanged”. The “CD signal at 222 nm” value (circular dichroism) was “clear inflection point at 222 nm”, the “α-helix content by CD” value (circular dichroism) was less than 50% and the “cellular entry without TAT conjugation” value (5-HT2CR) was “TAT conjugation is not necessary for cellular entry”. The “Emax of 5-HT-evoked Cai2+ release in presence of peptide” value (5-HT2CR; 1 pM peptide, 15 min, 5-HT concentration response, p < 0.05) was 120.7 % of maximal response for 5-HT and the “Cai2+ release … (unstimulated)” value (5-HT2CR; [11]) was “did not alter unstimulated Cai2+ release”.

For Ac-QNARRRKK-NH2 [3L4F-F2], the “Cai2+ release, peptide alone, in 5-HT2AR–CHO cells” value (5-HT2AR) was “did not induce Cai2+ release”, the “effect on 5-HT-mediated Cai2+ release” value (5-HT2AR) was “did not induce Cai2+ release or alter Cai2+ release evoked by 10 nM 5-HT” and the “Cai2+ release … (unstimulated)” value (5-HT2CR; [11]) was “did not induce Cai2+ release”. For the same compound, the “effect on 5-HT-evoked Cai2+ release” value (5-HT2CR; [12]) was “No main effect”.

For Ac-RRKKKERR-NH2 [3L4F-F3], the “Cai2+ release, peptide alone, in 5-HT2AR–CHO cells” value (5-HT2AR) was “did not induce Cai2+ release”, the “effect on 5-HT-mediated Cai2+ release” value (5-HT2AR) was “did not induce Cai2+ release or alter Cai2+ release evoked by 10 nM 5-HT” and the “Cai2+ release … (unstimulated)” value (5-HT2CR; [11]) was “did not induce Cai2+ release”. The “effect on 5-HT-evoked Cai2+ release” value (5-HT2CR; [12]) was “No main effect”.

With “Ac-YGRKKRRQRRRPNPDQKPRRKKKEKR-NH2 [rat TAT–3L4F]” the “effect across multiple activity measures” value (male Sprague Dawley rats [2]; 0.1 μmol/kg, alone) was “ineffective across multiple activity measures”, the “horizontal ambulation, 5-min bins” value (male Sprague Dawley rats [2]; 1 μmol/kg, 15 min before test, versus saline, p < 0.05) was “significantly reduced horizontal ambulation versus saline at 5, 10, and 15 min” and the “total horizontal ambulation, 70 min” value (male Sprague Dawley rats [2]; [13]) was “significantly reduced total horizontal ambulation versus saline”. For the same compound, the “total peripheral ambulation, 70 min” value (male Sprague Dawley rats [2]; [13]) was “significantly reduced peripheral ambulation versus saline”, the “central ambulation, 5-min bins” value (male Sprague Dawley rats [2]; 0.1 or 1 μmol/kg) was “No main effect of treatment” and the “vertical activity, 5-min bins” value (male Sprague Dawley rats [2]; 0.1 or 1 μmol/kg) was “No main effect of treatment”. The “total vertical activity, 70 min (combination study)” value (male Sprague Dawley rats [2]; [6]) was “No main effect of treatment was observed for vertical activity”, the “vertical activity, 5-min bins (combination study)” value (male Sprague Dawley rats [2]; [6]) was “No main effect of treatment” and the “total central ambulation, 70 min (combination study)” value (male Sprague Dawley rats [2]; [7]) was “but not either ligand alone”. The “intensity of PTEN immunoreactive band after IP for 5-HT2CR, VTA” value [5] was “attenuated relative to vehicle (saline) treatment”, the “number of reinforcers earned (combination study)” value (male Sprague Dawley rats [3]; [9]) was “Neither 0.3 μmol/kg TAT–3L4F nor 0.1 mg/kg WAY163909 alone altered the number of reinforcers earned versus saline” and the “premature responses (combination study)” value (male Sprague Dawley rats [3]; [9]) was “Neither 0.3 μmol/kg TAT–3L4F nor 0.1 mg/kg WAY163909 alone altered premature responses”. For the same compound, the “% Accuracy” value (male Sprague Dawley rats [3]; [14]) was 98.69 ± 0.6%, the “% Omissions” value (male Sprague Dawley rats [3]; [14]) was 4.77 ± 1.0% and the Latency to start (male Sprague Dawley rats [3]; [14]) was 1.00 ± 0.6 s. It also gave a Response latency (male Sprague Dawley rats [3]; [14]) of 2.19 ± 0.2 s and a Time to finish (male Sprague Dawley rats [3]; [14]) of 875.10 ± 15.3 s.
